According to ChEMBL document CHEMBL1212850, “Synthesis and biological evaluation of arylidene analogues of Meldrum's acid as a new class of antimalarial and antioxidant agents” (Bioorg Med Chem, 2010):

What was measured:
Plasmodium falciparum = assay: Antimalarial activity against Plasmodium falciparum infected in human O+ erythrocytes after 48 hrs by HRP2-ELISA method; type: functional, organism-based
[1] = test system: Radical scavenging activity; assay: Antioxidant activity assessed as DPPH free radical scavenging activity at 100 uM after 1 hr; type: functional
Outline: (§1)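 Test compound at various concentrations added to 60 µM methanolic DPPH. Held 1 h at room temperature, then absorbance read at 517 nm; trolox used as reference standard. Values from three experiments.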

[2] = Antioxidant activity assessed as ABTS free radical scavenging activity at 100 uM after 12 hrs; type: functional
Outline: (§2)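 ABTS radical cation made by mixing 7 mM ABTS stock with 2.45 mM potassium persulfate, left 12 h in dark. Ethanolic compound solution added to ABTS solution, absorbance at 734 nm read after mixing up to 6 min. Reported as % ABTS radical scavenged; triplicate.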

[3] = test system: Radical scavenging activity; assay: Antioxidant activity assessed as DPPH free radical scavenging activity after 1 hr; type: functional; outline: as §1
[4] = Antioxidant activity assessed as ABTS free radical scavenging activity after 12 hrs; type: functional; outline: as §2

| Structure (SMILES) | IC50 (Plasmodium falciparum) [µM] | IC50 [3] [µM] | IC50 [4] [µM] | inhibition [1] [%] | inhibition [2] [%] |
| --- | --- | --- | --- | --- | --- |
| COc1cc(C=C2C(=O)OC(C)(C)OC2=O)ccc1OCc1ccccc1 | 37.2 | – | – | 10.7 | 3.62 |
| CC1(C)OC(=O)C2(OC2c2ccccc2[N+](=O)[O-])C(=O)O1 (stereo not drawn) | > 100 | – | – | – | – |
| CC1(C)OC(=O)C(=Cc2c[nH]c3ccccc23)C(=O)O1 | 41.7 | – | – | 1.79 | 3.12 |
| C[C@@H]1CC[C@H]2[C@@H](C)C(=O)O[C@@H]3O[C@@]4(C)CC[C@@H]1[C@]32OO4 [ARTEMISININ] | 0.0028 | – | – | – | – |
| CC1(C)OC(=O)C(=Cc2c3ccccc3cc3ccccc23)C(=O)O1 | > 100 | – | – | 8.76 | 10.7 |
| CC1(C)OC(=O)C2(OC2c2ccccc2)C(=O)O1 (stereo not drawn) | > 100 | – | – | – | – |
| CC1(C)OC(=O)C(=Cc2cccs2)C(=O)O1 | > 100 | – | – | 6.32 | 3.77 |
| COc1ccc(C=C2C(=O)OC(C)(C)OC2=O)cc1 | 36.4 | – | – | 5.81 | 9.26 |
| O=C1CCCC(=O)C1=Cc1ccccc1 | > 100 | – | – | – | – |
| CC1(C)OC(=O)C(=Cc2ccccc2)C(=O)O1 | 37.8 | – | – | – | – |
| CC1(C)OC(=O)C(=Cc2ccccc2[N+](=O)[O-])C(=O)O1 | 39.6 | – | – | 6.41 | 1.3 |
| O=C1O[C@H]([C@@H](O)CO)C(O)=C1O [ASCORBIC ACID] | – | 22.4 | 25.5 | 99.4 | 98 |
| Cc1c(C)c2c(c(C)c1O)CCC(C)(C(=O)O)O2 (stereo not drawn) [TROLOX] | – | 15.7 | 16.2 | 99.5 | 99.1 |

Continued, in another order:

| IC50 (Plasmodium falciparum) [µM] | IC50 [3] [µM] | IC50 [4] [µM] | Structure (SMILES) | inhibition [1] [%] | inhibition [2] [%] |
| --- | --- | --- | --- | --- | --- |
| 31.8 | – | – | COc1ccc2ccccc2c1C=C1C(=O)OC(C)(C)OC1=O | 9.48 | 4.73 |
| 24.3 | – | – | CC1(C)OC(=O)C(=C/C=C/c2ccccc2)C(=O)O1 | 53.1 | 20.2 |
| 34.7 | – | – | COc1ccc(C=C2C(=O)OC(C)(C)OC2=O)c(OC)c1OC | 5.72 | 13 |
| 14.3 | – | – | CC1(C)OC(=O)C(=Cc2ccc3ccccc3c2)C(=O)O1 | 20.6 | 17 |
| 26.1 | – | – | COc1ccc(C=C2C(=O)OC(C)(C)OC2=O)cc1OC | 4.74 | 6.84 |
| 36.1 | – | – | COc1ccc(C=C2C(=O)OC(C)(C)OC2=O)cc1OCc1ccccc1 | – | – |
| 28.1 | – | – | CC1(C)OC(=O)C(=Cc2ccc3c(c2)OCO3)C(=O)O1 | 8.2 | 8.25 |
| 15.5 | 39.1 | 30.7 | CCOc1cc(C=C2C(=O)OC(C)(C)OC2=O)ccc1O | 66.2 | 95.6 |
| 16.1 | – | – | CC1(C)OC(=O)C(=Cc2cccc3ccccc23)C(=O)O1 | 8.88 | 7.55 |
| 9.68 | 24 | 30.5 | COc1cc(C=C2C(=O)OC(C)(C)OC2=O)ccc1O | 76 | 92.6 |
| 34.6 | – | – | CC1(C)OC(=O)C(=Cc2ccc(O)cc2)C(=O)O1 | 5.12 | 14.4 |
| 20.2 | – | – | COc1cc(C=C2C(=O)OC(C)(C)OC2=O)cc(OC)c1OC | 3.24 | 5.33 |
| 33.2 | – | – | COc1ccc(OC)c(C=C2C(=O)OC(C)(C)OC2=O)c1 | 12.2 | 13.8 |
| 33.9 | – | – | COc1cc(OC)c(OC)cc1C=C1C(=O)OC(C)(C)OC1=O | 6.23 | 9.86 |
| 35.2 | – | – | CN(C)c1ccc(C=C2C(=O)OC(C)(C)OC2=O)cc1 | 10.3 | 13.9 |
| 12.4 | 80 | 72.2 | COc1ccc(C=C2C(=O)OC(C)(C)OC2=O)cc1O | 40.2 | 52.8 |
